From PubChem
CHO parental Ca = ATP-evoked calcium signal inhibitors, parental CHO, primary screen, counter-screen for OX1R antagonist project, cell-based, fluorescence, Fluo-8 calcium dye | inhibition, % at 5.6 µM | hit rate 0.63% among 330,000 | parental CHO-K1, ATP-induced calcium, Fluo-8 fluorescence;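 active means inhibition above that plate's mean sample inhibition plus 3 SD, cut at about 26% in these data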;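 further: 0% = ATP-challenged DMSO wells and 100% = DMSO wells without ATP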
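Material: Parental CHO cells | Reagent: ATP | Compound dosing: Single nominal dose of 5.6 µM per compound | Detection: Intracellular calcium via Fluo-8 no-wash fluorescent dye | Read-out: % inhibition of ATP-induced calcium mobilization | Benchmarks: Low control ATP plus DMSO, high control DMSO only | Replicates: Singlicate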
OX1R antag-1 = OX1R (HCRTR1) antagonists, primary screen, fluorescence, CHO/OX1R cells, Fluo-8 calcium, orexin A; Fluo-8 calcium fluorescence; Orexin/Hypocretin receptor type 1 (Homo sapiens), O43613; hit rate 0.43% among 330,000; inhibition, % at 5 µM;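 active means inhibition above its plate's threshold, mean inhibition of all tested compounds on the plate plus 3 SD, cut at about 37% in these data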;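 further: 0% = orexin A challenge wells and 100% = SB-334867-A antagonist wells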
Target sequence (O43613 whole entry, looked up): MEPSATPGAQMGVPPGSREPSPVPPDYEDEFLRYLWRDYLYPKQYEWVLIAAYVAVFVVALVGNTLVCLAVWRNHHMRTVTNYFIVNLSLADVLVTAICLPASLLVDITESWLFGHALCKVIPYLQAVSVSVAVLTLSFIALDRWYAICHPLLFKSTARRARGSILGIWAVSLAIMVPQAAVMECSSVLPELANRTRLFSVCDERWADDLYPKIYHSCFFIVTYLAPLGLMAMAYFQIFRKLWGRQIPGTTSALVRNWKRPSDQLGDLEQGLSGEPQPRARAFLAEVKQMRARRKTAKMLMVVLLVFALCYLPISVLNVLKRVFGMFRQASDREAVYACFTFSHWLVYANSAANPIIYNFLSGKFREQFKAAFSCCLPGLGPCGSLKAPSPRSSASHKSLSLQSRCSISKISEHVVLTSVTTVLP
TAAR1 ag = human TAAR1 agonists, primary screen, Fluo-8 calcium fluorescence, CHO RD-HGA16 cells; Trace amine-associated receptor 1 (Homo sapiens), Q96RJ0; vehicle wells 0%, saturating PEA agonist 100%; activation, % at 3 µM; hit rate 0.99% among 360,000; AID 624467, 2012;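 active means activation above the mean activation of all test compounds in the run plus 3 SD, cut at about 38% in these data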
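Test system: RD-HGA16 (CHO) cells co-expressing Gα16 and hTAAR1; dosing: one-point dosing at 3 µM (nominal); timing: 17-24 h seeding, 75 min 37 °C dye, 30 min RT; signal: kinetic Fluo-8 calcium fluorescence; read-out basis: % activation relative to PEA EC100 response; controls: DMSO and PEA EC100; replicates: n 1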
OX1R antag-2 = antagonists of human orexin 1 receptor (OX1R) | Orexin/Hypocretin receptor type 1 (Homo sapiens), O43613 | OX1R-expressing cells, FRET antagonist read-out | inhibition, % at 6.6 µM | hit rate 1.8% among 330,000 | AID 485270, 2010; in the data active means inhibition mostly above about 38%, no sharp cut-off; inactive means mostly below about 40%;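 further: 0% = agonist challenge alone and 100% = reference antagonist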
GPR7 antagonist = GPR7 receptor antagonists, primary screen, cell-based, fluorescence, single concentration; Neuropeptides B/W receptor type 1 (Homo sapiens), P48145; GPR7-expressing cells, fluorescence antagonist assay; inhibition, % at 4.4 µM; hit rate 1.1% among 290,000; in the data active means inhibition above about 16%, passing the limit was not always enough;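 further: cells stimulated with the agonist NPW; 0% = agonist with vehicle and 100% = vehicle without agonist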
Target sequence (P48145 whole entry, looked up): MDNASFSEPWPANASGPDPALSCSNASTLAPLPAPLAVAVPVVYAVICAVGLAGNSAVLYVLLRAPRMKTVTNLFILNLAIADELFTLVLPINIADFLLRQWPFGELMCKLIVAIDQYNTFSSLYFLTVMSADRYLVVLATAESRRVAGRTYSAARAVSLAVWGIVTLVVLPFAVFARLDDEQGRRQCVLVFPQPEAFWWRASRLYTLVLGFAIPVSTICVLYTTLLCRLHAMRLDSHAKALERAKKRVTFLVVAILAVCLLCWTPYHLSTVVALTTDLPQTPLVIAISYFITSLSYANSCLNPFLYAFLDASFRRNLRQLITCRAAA
TAAR1 antagonist = human TAAR1 antagonists, primary screen, Fluo-8 calcium fluorescence, CHO RD-HGA16 cells; Trace amine-associated receptor 1 (Homo sapiens), Q96RJ0; antagonist; inhibition, % at 3 µM; hit rate 1.5% among 360,000;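 active means inhibition above a per-plate cutoff, the mean inhibition of test compounds on that plate plus 3 SD, cut at about 49% in these data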;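 further: 0% = DMSO plus EC80 beta-PEA response and 100% = DMSO alone without agonist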
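Assay system: RD-HGA16 CHO cells with stable hTAAR1 and Gα16 / Reagent: EC80 β-phenethylamine stimulus / Doses: 3 µM, single point / Timing: dye loading 75 min at 37 °C, then 30 min room temperature / Measured by: Fluo-8 intracellular calcium dye fluorescence, real-time kinetic reads / Controls: vehicle wells and EC80 agonist wells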
OX1R Fluo8 conf = OX1R (HCRTR1) antagonists, confirmation, fluorescence, CHO/OX1R cells, Fluo-8 calcium, orexin A; shares compounds with OX1R antag-1; orexin A calcium Fluo-8 fluorescence; inhibition, % at 5 µM; hit rate 38% among 1,100; AID 492963, 2010; in the data active means inhibition above about 29%;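 further: 0% = agonist challenge alone and 100% = reference antagonist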
CHO Ca triplic = ATP-evoked calcium inhibition in parental CHO, counter-screen for OX1R antagonist project, cell-based, fluorescence, CHO-K1, triplicate. shares compounds with OX1R antag-1. ATP-induced calcium, Fluo-8 fluorescence. inhibition, % at 5.6 µM. hit rate 9.3% among 1,100;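 active means inhibition above a per-plate limit, the mean inhibition of that plate's test compounds plus 3 SD, cut at about 25% in these data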;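 further: 0% = ATP challenge with DMSO and 100% = DMSO without ATP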
OX1R HTRF conf = OX1R (HCRTR1) antagonists, confirmation, cell-based, HTRF; shares compounds with OX1R antag-2; OX1R-expressing cells, HTRF antagonist assay; inhibition, % at 6.6 µM; hit rate 49% among 1,800; in the data active means inhibition above about 55%;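 further: CHO cells expressing OX1R stimulated with orexin A at about EC80; 0% = agonist challenge alone and 100% = reference antagonist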
CHO-K1 HTRF = signal inhibition in parental CHO-K1 cells, counter-screen for OX1R antagonist project, cell-based, HTRF. shares compounds with OX1R antag-2. HTRF counterscreen. inhibition, % at 6.6 µM. hit rate 48% among 1,800. AID 493232, 2011; in the data active means inhibition above about 17%;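 further: 0% = agonist challenge with vehicle and 100% = vehicle alone without agonist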
The depositor's hits bear a star; . = no result given. Shown are actives, neighbours in structure and some others; about 4.6% of the full set was active somewhere.

SMILES	CHO parental Ca	OX1R antag-1	TAAR1 ag	OX1R antag-2	GPR7 antagonist	TAAR1 antagonist	OX1R Fluo8 conf	CHO Ca triplic	OX1R HTRF conf	CHO-K1 HTRF
Cc1noc(C)c1COC(=O)c1ccc2c(c1)S(=O)(=O)c1ccccc1C2=O	-18.4	59.4*	13.8	111.0*	-9.2	-0.6	64.7*	-9.5	102.3*	17.3*
O=C(O)CNC(=S)NCc1ccccc1	9.5	-11.1	2.0	7.8	-17.0	-7.8	.	.	.	.
COc1ccc(NC(=O)CSc2nc3sc(C)cc3c(=O)n2C)c(OC)c1	-8.0	42.6*	-1.0	88.4*	-0.5	-4.8	30.9*	-15.6	85.8*	-15.1
Cc1ccc(Cl)cc1NC(=O)Cn1nc(-c2cccs2)ccc1=O	5.8	58.0*	3.5	98.3*	10.3	6.8	23.9	-6.8	60.6*	4.4
O=C(CN(c1cccc([N+](=O)[O-])c1)S(=O)(=O)c1ccccc1)N(Cc1ccccc1)Cc1ccccc1	-2.8	29.0	3.9	24.1	-3.9	24.4	-1.3	-12.8	.	.
O=S(=O)(NCCOc1ccccc1Cl)c1ccc2oc3ccccc3c2c1	10.1	54.8*	6.3	99.0*	-3.5	2.7	8.1	-8.5	66.0*	-9.0
O=C(COC(=O)c1cc(-c2cccs2)nc2ccccc12)NC1CCS(=O)(=O)C1 (configuration not stated)	-6.5	42.1*	17.5	84.4*	-9.9	27.1	33.1*	8.3	84.0*	6.2
CCOc1ccc(C(=O)Nc2cccc3cccnc23)cc1	-12.5	65.8*	0.6	80.6*	4.5	-21.8	29.0*	-7.9	87.3*	7.7
CC(=O)Nc1cccc(OCC(=O)NC(C)c2ccc3ccccc3c2)c1 (configuration not stated)	-13.0	50.9*	-1.3	89.5*	-3.1	7.5	62.1*	-3.8	77.9*	12.4
COC(=O)Cn1cnc2c(nnn2-c2cccc(OC)c2)c1=O	-13.1	-10.3	2.4	5.1	4.4	4.0	.	.	.	.
CCCSc1nnc(NC(=O)Nc2ccc(F)cc2)s1	9.4	29.4	20.1	76.7*	10.8	15.6	9.7	20.8	47.6	10.5
COC(=O)c1c(NC(=O)CN2CCC(C(N)=O)CC2)c2c(C)cccc2n1C	-3.6	-12.2	4.5	26.0	-7.0	-12.6	.	.	.	.
Cc1cc(S(=O)(=O)Nc2ccc(C(=O)N3CC(C)OC(C)C3)cc2)ccc1F (configuration not stated)	-25.0	-36.8	3.1	-1.1	.	-10.3	.	.	.	.
c1ccc2[nH]c(NCc3ccc4c(c3)OCO4)nc2c1	-5.5	-6.5	14.5	7.1	-1.1	14.0	.	.	.	.
COc1cccc(-c2nc(Cl)nc3cc(Cl)ccc23)c1	.	.	-2.6	.	.	14.1	.	.	.	.
Cc1ccc(OC(F)F)c(NC(=O)Nc2cccc(C(F)(F)F)c2)c1	0.7	36.0	.	45.7*	-7.9	.	-14.2	14.6	22.6	0.6
CCn1c(SCC(=O)Nc2ccc3c(c2)oc2ccccc23)nnc1-c1ccc(N)cc1	-3.2	36.5	6.0	83.8*	5.0	0.1	37.5*	-21.3	41.9	-13.6
Cc1cc(=O)[nH]c(SCC(=O)Nc2ccc(Br)cc2)c1C#N	4.3	41.6*	14.7	92.6*	2.0	-5.3	17.6	14.9	39.6	12.7
CCOc1cc(C(=S)N2CCOCC2)cc(Br)c1OS(=O)(=O)c1ccccc1	-16.4	28.4	2.6	47.4*	-5.1	-2.8	51.6*	6.0	62.1*	12.1
COc1cc2cc(C(=O)N/N=C/c3ccc(F)cc3)[nH]c2cc1OC	-7.2	29.2	1.1	67.5*	-15.7	8.6	14.5	2.8	73.3*	8.8
COc1ccc(C)cc1NC(=O)Nc1ccc2c(c1)CCC2	-8.7	-34.0	-2.5	39.9	-13.4	15.3	.	.	.	.
Cc1csc(-c2coc3cc(O)cc(C)c3c2=O)n1	-4.4	60.1*	3.3	93.6*	-12.0	-17.0	24.9	4.4	91.3*	7.1
Cc1cccc(NC(=S)NCC(C)CSc2ccc(Cl)cc2)c1 (configuration not stated)	24.0	34.0	8.5	21.1	-10.4	14.9	-4.8	-4.8	.	.
CC(=Nc1ccccc1O)c1sc2ccccc2c1O	24.1	34.1	30.0	30.3	-2.5	43.7	10.7	0.1	.	.
C=C(C)COc1ccc2c(C)c(CC(=O)OC)c(=O)oc2c1C	25.5	36.8	.	43.6	9.4	.	-0.7	18.3	.	.
SMILES	CHO parental Ca	OX1R antag-1	TAAR1 ag	OX1R antag-2	GPR7 antagonist	TAAR1 antagonist	OX1R Fluo8 conf	CHO Ca triplic	OX1R HTRF conf	CHO-K1 HTRF
COc1ccc(/C=C/C(=O)c2cc(Br)ccc2O)cc1OC	-20.8	-30.3	8.3	-1.1	2.5	4.6	.	.	.	.
CCn1c(SCC(=O)Nc2ccc3c(c2)c2ccccc2n3CC)nnc1-c1ccco1	-22.9	64.3*	-0.1	81.4*	11.6	-5.9	35.0*	-10.3	83.3*	2.7
Cc1cc(NCCCN)nc(-c2ccccc2O)n1	6.0	41.0	2.2	55.2*	0.2	23.6	17.7	-3.2	22.0	3.1
COc1cc2cc(C(=O)N/N=C/c3ccccc3Cl)[nH]c2cc1OC	-29.4	29.9	4.5	75.9*	-12.4	11.6	17.5	-9.7	89.3*	13.5
COC(=O)CNC(=O)C(NC(=O)OCc1ccccc1)C(C)C (configuration not stated)	11.6	24.9	1.3	8.8	1.3	2.6	-44.4	0.8	.	.
COc1ccc(C)cc1NC(=O)CN1CCCN(S(=O)(=O)c2ccc(Br)cc2)CC1	-13.6	-25.9	9.8	24.3	17.6	0.4	.	.	.	.
CC(=O)Nc1ccc(S(=O)(=O)N2CCSC2c2ccccc2Cl)cc1 (configuration not stated)	22.1	26.0	31.1	39.4	9.9	26.2	6.7	4.9	.	.
